This is one part of a sample in which hits are shown more often than they occur.
697 NFkB inh = inhibitors of the PMA/ionomycin-induced NF-kB reporter in 697 B cells; 330,000 tested, 0.33% active; 697 B-cell NF-kB luciferase reporter, 16 h; inhibition, % at 4 µM; in the data active = inhibition above about 35%
Jurkat NFkB inh = inhibitors of the PMA/ionomycin-induced NF-kB reporter in Jurkat cells; PMA/ionomycin-induced NF-kB luciferase reporter, luminescence; inhibition, % at 4 µM; AID 435003; 330,000 tested, 0.53% active; in the data active = inhibition above about 50%
CHOP inhibitor = inhibitors of CHOP induction in ER stress response | inhibition, % at 10 µM | AID 2732 | CHO-K1 CHOP-promoter luciferase, tunicamycin-induced, 15-18 h | 220,000 tested, 3.8% active;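 active = compounds that reduced the stress-induced luciferase reporter signal by more than about 70% of percent inhibition, limit read from the data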
XBP1 UPR activ = adaptive UPR (XBP1) activation | 330,000 tested, 0.33% active | AID 463104 | activation, % at 20 µM | CHO-XBP1 luciferase reporter, IRE1-XBP1 UPR activation, luminescence; percent of tunicamycin response, DMSO as zero;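 active = versus positive control, 20 µM dose yields 30% or more activation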
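incubation = overnight seeding at 37 °C, 6 h compound treatment at 37 °C | assay system = CHO-XBP1 cells stably carrying IRE1-XBP1-driven luciferase reporter | input = 1000 cells per well | detection = luciferase luminescence | dosing = single point, 20 µM final compound, 1% DMSO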
UPR CHOP act = apoptotic UPR (CHOP) activation. CHO-CHOP luciferase reporter, luminescence; percent of tunicamycin response over DMSO baseline. activation, % at 10 µM. 330,000 tested, 0.34% active. AID 449763;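 active = at 10 µM dose, activation of 40% or more, normalized to positive control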
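Material: CHO-CHOP cells, stable luciferase reporter of PERK-eIF2a-CHOP signalling; quantity: 500 reporter cells seeded per well; buffer or medium: F12 medium containing 10% fetal bovine serum; compound: one dose, 10 µM in 0.5% DMSO; incubation: 6 h compound treatment, 37 °C; measured by: Steady-Glo luciferase luminescence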
Hits are given with their value; – = inactive; · = no result given.

SMILES | 697 NFkB inh | Jurkat NFkB inh | CHOP inhibitor | XBP1 UPR activ | UPR CHOP act
O=C(O)c1ccc2nc(-c3ccccc3)sc2c1 | – | – | – | – | –
COc1ccc(-c2nc(CS(=O)CC(=O)N3CCN(C)CC3)c(C)o2)cc1 (centres undefined) | – | – | · | – | –
O=C(CSc1cc(Cl)ccc1Cl)NCC(=O)Nc1ccc(F)c(F)c1F | – | – | 71.6 | – | –
COc1ccc(CCNC(=O)COc2cc(O)c3c(c2)OC(C)(C)CC3=O)cc1OC | – | – | · | – | –
O=C(CNc1cccc2ccccc12)N/N=C/c1ccc([N+](=O)[O-])cc1 | – | – | 72.3 | – | –
Cn1cccc1/C=C1\SC(=Nc2ccccc2)NC1=O | – | – | – | – | –
Cc1cc(Cl)ccc1OCC(=O)n1cc(C(=O)c2cc(Cl)ccc2O)cn1 | – | – | 76.9 | – | –
COc1cccc(-c2cc(C(=O)Nc3c(C)nn(Cc4ccccc4)c3C)no2)c1 | – | – | – | – | –
CC1(C)CC2CC(C)(CN2C(=O)COC(=O)c2n[nH]c(=O)c3ccccc23)C1 (centres undefined) | – | – | – | – | –
Cc1ccc(C)c(N2CCN(C(=O)c3ccc(N4CCOCC4)c([N+](=O)[O-])c3)CC2)c1 | – | – | · | – | –
Cc1cccc(C)c1NC(=O)c1sccc1SCc1cccc(C(F)(F)F)c1 | – | – | 82 | – | –
O=C(COC(=O)Cc1ccccc1F)Nc1ccc(F)cc1F | – | – | – | – | –
CCOC(=O)C(Sc1cc(-c2ccccc2)nc2ncnn12)C(C)=O (centres undefined) | – | – | – | – | –
COc1cc(C(=O)N/N=C2\CCS(=O)(=O)c3ccc(F)cc32)cc(OC)c1OC | – | – | 73 | – | –
Cc1c(NC(=O)C(C)OC(=O)c2ccc(NC(=O)CC#N)cc2)c(=O)n(-c2ccccc2)n1C (centres undefined) | – | – | · | – | –
O=C(CSc1ccccc1)Nc1ccc(-c2nc3ccccc3[nH]2)cc1 | – | – | 94 | – | –
CCNc1nc(NC(C)(C)C)nc(N2CCCC2)n1 | – | – | – | – | –
O=C(CSC1=NNC(c2ccccn2)S1)Nc1ccc(C(F)(F)F)cc1 (centres undefined) | – | – | 73 | – | –
CCc1ccc(C(=O)NC(CCSC)C(=O)OC)cc1 (centres undefined) | – | – | – | – | –
CCOC(=O)C1CCN(C(=O)c2ccc(OCC(=O)Nc3cccc(C(F)(F)F)c3)c(OC)c2)CC1 | – | – | · | – | –
Cc1nn(C(C)(C)C)c(OC(=O)c2ccc3c(c2)OCO3)c1Sc1ccccc1 | – | – | – | – | –
Fc1ccc(CNc2nc(-c3ccco3)cc(C(F)(F)F)n2)cc1 | – | – | – | – | –
COc1ccc(S(=O)(=O)N(Cc2ccccc2)Cc2nc3ccccc3c(=O)[nH]2)cc1 | – | – | 72 | – | –
Cc1ccc([N+](=O)[O-])cc1NC(=O)CCc1ccccc1 | – | – | – | – | –
CC(C)NC(=O)C1(O)c2ccccc2NC(=O)N1c1ccc(Cl)c(Cl)c1 (centres undefined) | – | – | 81 | – | –
SMILES | 697 NFkB inh | Jurkat NFkB inh | CHOP inhibitor | XBP1 UPR activ | UPR CHOP act
Cc1nn(-c2nnc(NCc3ccccc3)nn2)c(C)c1Br | – | – | 73.2 | – | –
CCOc1ccc(-c2[nH]ncc2Oc2ccccc2OC)c(O)c1 | – | – | 82.0 | – | –
COc1ccc(-c2cc(C3CCN(c4cc(Cl)nc(N)n4)CC3)[nH]n2)cc1 | – | – | 73.0 | – | –
O=C(CN1C(=O)NC(Cc2c[nH]c3ccccc23)C1=O)NCC(F)(F)F (centres undefined) | – | – | · | – | –
Cc1nc(NC(=O)CC(C)C)sc1-c1csc(Nc2ccc(Cl)cc2)n1 | – | – | 71 | – | –
COc1ccccc1NC(=O)c1nnn(CC(=O)Nc2cccc(SC)c2)c1N | – | – | 70.5 | – | –
Cc1cccc(NC(=O)CN2C(=O)N/C(=C/c3ccc(C)s3)C2=O)c1 | – | – | 92.1 | – | –
CCOC(=O)/C(C#N)=C1/C=C(C)NC(c2ccccc2O)=N1 | – | – | – | – | –
Cc1cc2oc(=O)cc(CN3CCOCC3)c2cc1Cl | – | – | · | – | –
COc1ccc2[nH]c3c(c2c1)CCN1C(=O)N([C@@H](C)C(=O)NCc2ccco2)C(=O)[C@]31C | – | – | · | – | –
COC(=O)c1ccc(NC(=O)N(c2ccccc2)c2ccccc2)cc1 | – | – | · | – | –
Cc1ccc(-n2cc(C(=O)c3ccc(N4CCN(C)CC4)cc3)nn2)cc1Cl | – | – | 70 | – | –
Cc1cc(N/N=C/c2ccccc2O)nc(-c2ccccc2O)n1 | – | – | 75 | – | –
Cc1cccc(NC(=O)CN2C(=O)N/C(=C/c3cc(C)n(C(C)C)c3C)C2=O)c1 | – | – | – | – | –
O=C(CSc1nc(C2CC2)nc2ccccc12)N1CCc2ccccc2C1 | – | – | 74.5 | – | –
c1ccc(Nc2nc(-c3ccncc3)nc3ccccc23)cc1 | – | – | – | – | –
O=c1cc2c(nn1Cc1ccccc1Cl)-c1ccccc1CC2 | – | – | 85.6 | – | –
Cc1ccc(S(=O)(=O)N(CC(=O)N/N=C/c2ccco2)c2cc(Cl)cc(Cl)c2)cc1 | – | – | 75.3 | – | –
O=C(NNC(=O)c1cc2cc3ccccc3nc2s1)c1cccc(Cl)c1 | – | – | – | – | –
COc1cc2c(cc1OC)C(C1C(=O)CCCC1=O)N(C(=O)CCl)CC2 (centres undefined) | – | – | – | – | –
Cc1ccc(S(=O)(=O)n2nc(OC(=O)c3ccccc3C)cc2N)cc1 | – | – | · | – | –
CCCN(CC(=O)Nc1ccc(C)cc1Br)CC(=O)Nc1ccc(F)c(F)c1F | – | – | 72 | – | –
O=C(Nc1ccccc1NC(=O)c1ccco1)c1ccccc1 | – | – | · | – | –
CCOc1ccccc1NC(=O)Cn1nnc(C(=O)Nc2ccccc2Cl)c1N | – | – | 72.8 | – | –
Cc1cccc(Nc2nc(-c3c(C)nc4ccccn34)cs2)c1 | – | – | 77 | – | –
SMILES | 697 NFkB inh | Jurkat NFkB inh | CHOP inhibitor | XBP1 UPR activ | UPR CHOP act
Cc1ccc(S(=O)(=O)N2CCCCC2)cc1C(=O)OC(C)C(=O)NC1CCCCC1C (centres undefined) | – | – | · | – | –
COc1ccc(/C=C/c2nc(N)nc(-c3ccccc3O)n2)cc1OC | – | – | 79.2 | – | –
O=S1(=O)CC/C(=N/Nc2ccc(C(F)(F)F)cn2)c2cc(F)ccc21 | – | – | 95 | – | –
O=C(c1cc(Cl)ccc1Cl)N1CCN(c2ccccn2)CC1 | – | – | – | – | –
Clc1cccc(-c2ccnc3nc(-n4cccc4)nn23)c1 | – | – | 75.8 | – | –
CC(=O)C1=C(c2ccccc2)NC(=O)NC1c1ccccc1OCC(=O)Nc1ccccc1 (centres undefined) | – | – | 71.7 | – | –
O=C(/C=C/c1ccccc1)/C=C/c1ccccc1 | – | – | 98 | – | –
Cc1ccccc1NCC(=O)N/N=C/c1ccc([N+](=O)[O-])cc1 | – | – | – | – | –

High-throughput results from PubChem.
